ChEMBL document CHEMBL1124441, “Synthesis of congeners and prodrugs. 3. Water-soluble prodrugs of taxol with potent antitumor activity” (1989)

Experiments:
B16 [1] = test: Percent of median lifetime of test animals divided by the median lifetime of control animals at a dose of 5 mg/kg intraperitoneally; assay type: functional, Mus musculus; conditions: route intraperitoneal
Summary of the method: (§1)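 B16 melanoma inoculated ip (10⁶ cells) on day 0. Daily ip treatment for 9 days (Q01Dx09) begins day 1, dosed per injection in mg/kg. %T/C is the median lifespan of treated animals divided by that of tumored untreated controls, ×100. Cures are animals alive on the last test day. Toxic deaths are assessed on day 4.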

MX1 [2] = test: (§2) Difference in body weight in grams between test and control animals at a dose of 5 mg/kg intraperitoneally; assay type: functional, Mus musculus; conditions: route intraperitoneal
B16 [3] = test: Percent of median lifetime of test animals divided by the median lifetime of control animals at a dose of 20 mg/kg intraperitoneally; assay type: functional, Mus musculus; conditions: route intraperitoneal; summary of the method: as §1
MX1 [4] = test: (§3) Difference in body weight in grams between test and control animals at a dose of 2.5 mg/kg intraperitoneally; assay type: functional, Mus musculus; conditions: route intraperitoneal
B16 [5] = test: Antitumor activity in B16 Melanoma system animals is indicated by survivors on day 4 at a dose of 10 mg/kg intraperitoneally; assay type: functional, Mus musculus; set-up: reference not given here; conditions: route intraperitoneal
Summary of the method: (§4)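 B16 melanoma, 10^6 cells inoculated ip on day 0. Ip treatment started day 1, schedule Q01Dx09 (one dose daily for 9 days). The score is live animals on day 4 over total animals; early deaths are taken as drug toxicity.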

B16 [6] = test: Percent of median lifetime of test animals divided by the median lifetime of control animals at a dose of 2.5 mg/kg intraperitoneally; assay type: functional, Mus musculus; conditions: route intraperitoneal; summary of the method: as §1
MX1 [7] = test: (§5) Difference in body weight in grams between test and control animals at a dose of 10 mg/kg intraperitoneally; assay type: functional, Mus musculus; conditions: route intraperitoneal
B16 [8] = test: as §2; assay type: functional, Mus musculus; conditions: route intraperitoneal
Summary of the method: (§6)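 B16 melanoma system: 10⁶ tumor cells inoculated ip on day 0. Drug given ip once daily for 9 days (Q01Dx09) starting day 1, dose as mg/kg body weight per injection. Read-out is the body-weight difference in grams, treated minus control animals. Early deaths, taken as toxicity, are scored on day 4.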

B16 [9] = test: Antitumor activity in B16 Melanoma system animals is indicated by survivors on day 4 at a dose of 5 mg/kg intraperitoneally; assay type: functional, Mus musculus; conditions: route intraperitoneal; summary of the method: as §4
MX1 [10] = test: (§7) Difference in body weight in grams between test and control animals at a dose of 20 mg/kg intraperitoneally; assay type: functional, Mus musculus; conditions: route intraperitoneal
B16 [11] = test: Percent of median lifetime of test animals divided by the median lifetime of control animals at a dose of 10 mg/kg intraperitoneally; assay type: functional, Mus musculus; conditions: route intraperitoneal; summary of the method: as §1
MX1 [12] = test: Difference in body weight in grams between test and control animals at a dose of 40 mg/kg intraperitoneally; assay type: functional, Mus musculus; conditions: route intraperitoneal
B16 [13] = test: Antitumor activity in B16 Melanoma system animals is indicated by survivors on day 4 at a dose of 20 mg/kg intraperitoneally; assay type: functional, Mus musculus; set-up: reference not given here; conditions: route intraperitoneal; summary of the method: as §4
B16 [14] = test: Antitumor activity in B16 Melanoma system animals is indicated by survivors on day 4 at a dose of 2.5 mg/kg intraperitoneally; assay type: functional, Mus musculus; set-up: reference not given here; conditions: route intraperitoneal; summary of the method: as §4
B16 [15] = test: Antitumor activity in B16 Melanoma system animals is indicated by survivors on day 4 at a dose of 1.2 mg/kg intraperitoneally; assay type: functional, Mus musculus; conditions: route intraperitoneal; summary of the method: as §4
B16 [16] = test: as §3; assay type: functional, Mus musculus; conditions: route intraperitoneal; summary of the method: as §6
B16 [17] = test: Difference in body weight in grams between test and control animals at a dose of 1.2 mg/kg intraperitoneally; assay type: functional, Mus musculus; conditions: route intraperitoneal
Summary of the method: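 B16 melanoma, 10^6 cells ip on day 0, then ip dosing from day 1, once daily for 9 days (Q01Dx09). The value is the body-weight difference in grams, treated minus tumored control animals.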

B16 [18] = test: as §7; assay type: functional, Mus musculus; conditions: route intraperitoneal; summary of the method: as §6
B16 [19] = test: as §5; assay type: functional, Mus musculus; conditions: route intraperitoneal; summary of the method: as §6
B16 [20] = test: Percent of median lifetime of test animals divided by the median lifetime of control animals at a dose of 1.25 mg/kg intraperitoneally; assay type: functional, Mus musculus; conditions: route intraperitoneal; summary of the method: as §1
B16 [21] = test: Difference in body weight in grams between test and control animals at a dose of 44 mg/kg intraperitoneally; assay type: functional, Mus musculus; conditions: route intraperitoneal; summary of the method: as §6
B16 [22] = test: Antitumor activity in B16 Melanoma system animals is indicated by survivors on day 4 at a dose of 5.5 mg/kg intraperitoneally; assay type: functional, Mus musculus; conditions: route intraperitoneal; summary of the method: as §4
B16 [23] = test: Percent of median lifetime of test animals divided by the median lifetime of control animals at a dose of 11 mg/kg intraperitoneally; assay type: functional, Mus musculus; conditions: route intraperitoneal; summary of the method: as §1
B16 [24] = test: Difference in body weight in grams between test and control animals at a dose of 22 mg/kg intraperitoneally; assay type: functional, Mus musculus; conditions: route intraperitoneal; summary of the method: as §6
B16 [25] = test: Percent of median lifetime of test animals divided by the median lifetime of control animals at a dose of 44 mg/kg intraperitoneally; assay type: functional, Mus musculus; conditions: route intraperitoneal; summary of the method: as §1
B16 [26] = test: Antitumor activity in B16 Melanoma system animals is indicated by survivors on day 4 at a dose of 44 mg/kg intraperitoneally; assay type: functional, Mus musculus; conditions: route intraperitoneal; summary of the method: as §4
B16 [27] = test: Percent of median lifetime of test animals divided by the median lifetime of control animals at a dose of 5.5 mg/kg intraperitoneally; assay type: functional, Mus musculus; conditions: route intraperitoneal; summary of the method: as §1
B16 [28] = test: Percent of median lifetime of test animals divided by the median lifetime of control animals at a dose of 2.75 mg/kg intraperitoneally; assay type: functional, Mus musculus; conditions: route intraperitoneal; summary of the method: as §1
B16 [29] = test: Antitumor activity in B16 Melanoma system animals is indicated by survivors on day 4 at a dose of 11 mg/kg intraperitoneally; assay type: functional, Mus musculus; conditions: route intraperitoneal; summary of the method: as §4
B16 [30] = test: Antitumor activity in B16 Melanoma system animals is indicated by survivors on day 4 at a dose of 22 mg/kg intraperitoneally; assay type: functional, Mus musculus; conditions: route intraperitoneal; summary of the method: as §4
B16 [31] = test: Percent of median lifetime of test animals divided by the median lifetime of control animals at a dose of 22 mg/kg intraperitoneally; assay type: functional, Mus musculus; conditions: route intraperitoneal; summary of the method: as §1
B16 [32] = test: Antitumor activity in B16 Melanoma system animals is indicated by survivors on day 4 at a dose of 2.75 mg/kg intraperitoneally; assay type: functional, Mus musculus; conditions: route intraperitoneal; summary of the method: as §4
B16 [33] = test: Antitumor activity in B16 Melanoma system animals is indicated by survivors on day 4 intraperitoneally; conditions: Mus musculus, route intraperitoneal
B16 [34] = test: Antitumor activity in B16 Melanoma system animals is indicated by survivors on day 4 at a dose of 1.25 mg/kg intraperitoneally; assay type: functional, Mus musculus; conditions: route intraperitoneal; summary of the method: as §4
B16 [35] = test: Difference in body weight in grams between test and control animals at a dose of 1.25 mg/kg intraperitoneally; assay type: functional, Mus musculus; conditions: route intraperitoneal; summary of the method: as §6
B16 [36] = test: Difference in body weight in grams between test and control animals at a dose of 5.5 mg/kg intraperitoneally; assay type: functional, Mus musculus; conditions: route intraperitoneal; summary of the method: as §6
B16 [37] = test: Difference in body weight in grams between test and control animals at a dose of 11 mg/kg intraperitoneally; assay type: functional, Mus musculus; conditions: route intraperitoneal; summary of the method: as §6
B16 [38] = test: Difference in body weight in grams between test and control animals at a dose of 2.75 mg/kg intraperitoneally; assay type: functional, Mus musculus; conditions: route intraperitoneal; summary of the method: as §6

SMILES	T/C (B16 [1])	T/C (B16 [3])	Activity (B16 [5])	T/C (B16 [6])	Weight difference (B16 [8])	Survivors on day 4 (B16 [9])	T/C (B16 [11])	Activity (B16 [14])	Weight difference (B16 [16])	Weight difference (B16 [18])	Weight difference (B16 [19])	T/C (B16 [20])	Weight difference (B16 [21])	Activity (B16 [22])	T/C (B16 [23])	Weight difference (B16 [24])	T/C (B16 [25])	Activity (B16 [26])	T/C (B16 [27])	T/C (B16 [28])	other results
CC(=O)OC1C(=O)[C@@]2(C)[C@H]([C@H](OC(=O)c3ccccc3)[C@]3(O)CC(OC(=O)C(OC(=O)CCCC(=O)NCCCN(C)C)C(NC(=O)c4ccccc4)c4ccccc4)C(C)=C1C3(C)C)[C@]1(OC(C)=O)CO[C@@H]1C[C@@H]2O.Cl (some centres not stated)	188%	352%	10	129%	0.1 g	10	352%	10	-0.1 g	0 g	-0.1 g	123%	–	–	–	–	–	–	–	–	Weight difference (MX1 [2]): 0.1 T-C; Weight difference (MX1 [4]): -0.6 T-C; Weight difference (MX1 [7]): -2.2 T-C; Weight difference (MX1 [10]): 0.3 T-C; Weight difference (MX1 [12]): -5.9 T-C; Activity (B16 [13]): 10; Activity (B16 [15]): 10; Weight difference (B16 [17]): -0.1 g
CC(=O)OC1C(=O)[C@]2(C)[C@@H](OC(=O)CCC(=O)[O-])C[C@H]3OC[C@@]3(OC(C)=O)[C@H]2[C@H](OC(=O)c2ccccc2)[C@]2(O)CC(OC(=O)C(OC(=O)CCC(=O)[O-])C(NC(=O)c3ccccc3)c3ccccc3)C(C)=C1C2(C)C.[Na+].[Na+] (some centres not stated)	–	–	–	–	–	–	–	–	–	–	–	–	0 g	10	149%	0 g	166%	10	114%	120%	Activity (B16 [29]): 10; Activity (B16 [30]): 10; T/C (B16 [31]): 109%; Activity (B16 [32]): 10
CC(=O)OC1C(=O)[C@]2(C)C(O)C[C@H]3OC[C@@]3(OC(C)=O)[C@H]2[C@H](OC(=O)c2ccccc2)[C@]2(O)CC(OC(=O)[C@@H]3OC(=O)N(C(=O)c4ccccc4)[C@H]3c3ccccc3)C(C)=C1C2(C)C (some centres not stated)	95%	98%	10	88%	0 g	10	100%	10	-0.3 g	-0.2 g	-0.1 g	94%	–	–	–	–	–	–	–	–	Activity (B16 [33]): 10; Activity (B16 [34]): 10; Weight difference (B16 [35]): -0.2 g
CC(=O)OC1C(=O)[C@]2(C)[C@@H](OC(=O)CCC(=O)O)C[C@H]3OC[C@@]3(OC(C)=O)[C@H]2[C@H](OC(=O)c2ccccc2)[C@]2(O)CC(OC(=O)C(OC(=O)CCC(=O)O)C(NC(=O)c3ccccc3)c3ccccc3)C(C)=C1C2(C)C (some centres not stated)	–	–	–	–	–	–	–	–	–	–	–	–	0 g	10	124%	0.3 g	114%	10	113%	109%	Weight difference (B16 [36]): -0.3 g; Activity (B16 [29]): 10; Activity (B16 [30]): 10; Weight difference (B16 [37]): 0.1 g; Weight difference (B16 [38]): -0.3 g; T/C (B16 [31]): 105%; Activity (B16 [32]): 10
